In ChEMBL document CHEMBL4038313, “Expanding the Antiviral Spectrum of 3-Fluoro-2-(phosphonomethoxy)propyl Acyclic Nucleoside Phosphonates: Diamyl Aspartate Amidate Prodrugs” (J Med Chem, 2017):

Columns and labels:
Human alphaherpesvirus 3 [1] = assay: Antiviral activity against thymidine kinase deficient Varicella-Zoster virus 07-1 infected in HEL cells assessed as inhibition of plaque formation; format: functional, cell-based; details: Human alphaherpesvirus 3, 07-1, HEL
Method in brief: (§1)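 HEL fibroblast monolayers inoculated with 100 CCID50 HCMV (AD-169, Davis) or 20 PFU VZV (TK+ Oka, TK− 07-1). Adsorbed 1–2 h, inoculum removed, then incubated with compound dilutions. HCMV cytopathicity or VZV plaques scored once untreated infected controls reached completion. EC50 is 50% reduction. SI is CC50/EC50, and the potency ratio is the ratio of EC50s.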

[2] = Cytotoxicity against human PHA-stimulated PBMC assessed as cell viability by tetrazolium dye assay; format: cell-based
Hepatitis B virus = assay: Antiviral activity against HBV ayw1 infected in human HepG2(2.2.15) cells assessed as reduction in viral replication by measuring intracellular viral DNA copy number after 6 days byr by real-time qPCR assay; format: functional, cell-based; details: ayw1, HepG2 2.2.15, 144 h
Method in brief: (§2)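 Run as the HepG2.2.15 6-day assay (triplicate compound, medium with compound renewed at day 3). At the end, total intracellular DNA was isolated from the cells and HBV DNA copy number measured by TaqMan qPCR. EC50/EC90 derived; SI is CC50/EC50.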

[3] = test system: Human immunodeficiency virus 1; assay: Potency index, ratio of (S)-9-[3-Fluoro-2-(phosphonomethoxy)propyl]adenine EC50 to compound EC50 for CXCR4-tropic HIV-1 NL4-3 infected in human TZM-bl cells; format: functional
[4] = Selectivity index, ratio of CC50 for human TZM-bl cells to EC50 for CCR5 tropic HIV1 BaL infected in human TZM-bl cells; format: toxicity, cell-based; details: read-out: Ratio CC50/EC50
Human alphaherpesvirus 3 [5] = assay: Antiviral activity against thymidine kinase expressing Varicella-Zoster virus Oka strain assessed as inhibition of plaque formation; format: functional; details: Human alphaherpesvirus 3, strain Oka vaccine; method in brief: as §1
[6] = Half life in human plasma at 1 uM by HPLC-MS/MS method; format: ADME, cell-free
Method in brief: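 Human plasma preincubated 10 min with pH 7.4 phosphate buffer at 37 °C. Compound added at final 1 μM and sampled at 0, 0.5, 1, 1.5 and 2 h into acetonitrile. Centrifuged and analysed by HPLC-MS/MS. t1/2 is the mean of two experiments.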

[7] = Cytotoxicity against human HepG2.2.15 cells assessed as cell viability by tetrazolium dye uptake assay; format: cell-based, HepG2 2.2.15
Method in brief: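 HepG2.2.15 cells (two integrated copies of HBV ayw1 genome) were seeded at 1.5 × 10^4 cells/well in DMEM with 2% FBS, 380 μg/mL G418, glutamine, antibiotics and nonessential amino acids. After 16−24 h, medium with various compound concentrations was added in triplicate and renewed on day 3. After 6 days of treatment, viability was read by MTS uptake and CC50 was calculated.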

[8] = Half life in human liver microsomes at 0.1 uM in presence of NADPH by HPLC-MS/MS method; format: ADME, microsome
Method in brief: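 Pooled human liver microsomes preincubated 10 min at 37 °C with an NADPH-regenerating system (1 mM NADP, 5 mM G6P, G6PDH) in pH 7.4 phosphate with 3 mM MgCl2 and 1 mM EDTA. Compound added at final 0.1 μM and sampled at 0–60 min into acetonitrile/methanol. Analysed by HPLC-MS/MS, mean of two experiments.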

[9] = test system: Human immunodeficiency virus 1; assay: Antiviral activity against tenofovir-resistant CXCR4-tropic HIV-1 NL4-3 harboring reverse transcriptase K65R mutant infected in human MT4 cells assessed as inhibition of viral replication inhibition of virus-induced cytopathic effect after 6 days by XTT dye based assay; format: functional, cell-based; details: Human immunodeficiency virus 1, NL4-3, MT4, 144 h
Method in brief: (§3)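 MT-4 cells, 1 × 10^4 per well, given compound dilutions and wild-type NL4-3 or K65R NL4-3. Virus titred to give 85–95% cell killing at day 6. Incubated 6 days at 37 °C, 5% CO2. Viability read by XTT at 450/650 nm. EC50 from CPE reduction and toxicity from uninfected drug wells, by four-parameter fit. Fold change is K65R EC50 over wild-type EC50.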

[10] = test system: Human immunodeficiency virus 1; assay: Antiviral activity against CXCR4-tropic HIV-1 NL4-3 infected in human MT4 cells assessed as inhibition of virus-induced cytopathic effect after 6 days by XTT dye based assay; format: functional, cell-based; details: Human immunodeficiency virus 1, NL4-3, MT4, 144 h; method in brief: as §3
[11] = test system: Human immunodeficiency virus 1; assay: Antiviral activity against CCR5 tropic HIV1 BaL infected in human PHA-stimulated PBMC assessed as inhibition of viral replication by measuring reduction in p24 antigen production preincubated with cells for 30 mins followed by viral infection measured on day 10 post infection in presence of IL-2 by ELISA; format: functional; details: Human immunodeficiency virus 1, BaL
Method in brief: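 PBMCs stimulated with 2 μg/mL PHA for 3 days at 37 °C, then 5 × 10^5 cells/ml preincubated 30 min at 37 °C with serial compound dilutions plus 2 ng/mL IL-2. Infected with 1500 pg/well HIV-1 BaL or 500 pg/well other isolates. IL-2 re-added on days 3 and 6. Supernatant p24 Ag measured by ELISA at day 10. EC50 is 50% inhibition of replication.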

[12] = Cytotoxic activity against HEL cells assessed as alteration of cell morphology after 3 days by microscopic method; format: cell-based; details: human
Method in brief: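 HEL cells with compound; MCC is the lowest concentration giving microscopically detectable alteration of cell morphology.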

Human alphaherpesvirus 3 [13] = assay: Potency index, ratio of (S)-9-[3-Fluoro-2-(phosphonomethoxy)propyl]adenine EC50 to compound EC50 for thymidine kinase expressing Varicella-Zoster virus Oka; format: functional, strain Oka vaccine; method in brief: as §1
Human alphaherpesvirus 3 [14] = assay: Potency index, ratio of (S)-9-[3-Fluoro-2-(phosphonomethoxy)propyl]adenine EC50 to compound EC50 for thymidine kinase deficient Varicella-Zoster virus 07-1; format: functional; method in brief: as §1
[15] = test system: Human immunodeficiency virus 1; assay: Antiviral activity against CXCR4-tropic HIV-1 NL4-3 infected in human TZM-bl cells assessed as inhibition of virus-induced cytopathic effect preincubated with cells for 30 mins followed by viral infection measured after 48 hrs in presence of p-24 HIV-1 Ag by luciferase reporter gene assay; format: functional, cell-based; details: Human immunodeficiency virus 1, NL4-3, TZM-bl
Method in brief: (§4)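 TZM-bl cells, 1 × 10^4 per well in DMEM with 10% FBS and 10 mM […], incubated 30 min at 37 °C with compound. Then HIV-1 NL4.3 (X4) or BaL (R5) added at 100 pg p24 Ag per well. After 48 h, cells lysed with luciferase substrate. Tat-induced luminescence read after 10 min dark incubation as a measure of replication.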

[16] = Selectivity index, ratio of CC50 for human PHA-stimulated PBMC to IC50 for CXCR4-tropic HIV-1 NL4-3 infected in human PHA-stimulated PBMC
[17] = Cytotoxicity against human MT4 cells assessed as reduction in cell viability after 6 days by XTT tetrazolium dye-based assay; method in brief: as §3
[18] = Selectivity index, ratio of CC50 for HepG2.2.15 cells to EC50 for HBV ayw1 infected in human HepG2(2.2.15) cells assessed as reduction in viral replication by measuring intracellular viral DNA copy; method in brief: as §2
[19] = test system: Human immunodeficiency virus 1; assay: Antiviral activity against CCR5 tropic HIV1 BaL infected in human TZM-bl cells assessed as inhibition of virus-induced cytopathic effect preincubated with cells for 30 mins followed by viral infection measured after 48 hrs in presence of p-24 HIV-1 Ag by luciferase reporter gene assay; format: functional, cell-based; details: Human immunodeficiency virus 1, BaL; method in brief: as §4

Structure (SMILES): CCCCCOC(=O)C[C@H](NP(=O)(CO[C@H](CF)Cn1cnc2c(N)ncnc21)Oc1ccccc1)C(=O)OCCCCC (stereo partly specified)
- EC50 (Human alphaherpesvirus 3 [1]): 57 nM
- CC50 [2]: 2480 nM
- EC50 (Hepatitis B virus): 20 nM
- EC90 (Hepatitis B virus): 6080 nM
- Ratio EC50 [3]: 600
- selectivity ratio [4]: 7910
- EC50 (Human alphaherpesvirus 3 [5]): 50 nM
- half-life at 1 µM [6]: 89 min
- CC50 [7]: 20300 to 22600 nM
- half-life at 0.1 µM [8]: 2 min
- EC50 [9]: 170 nM
- EC50 [10]: 30 nM
- IC50 [11]: 22 nM
- MCC at 72 h [12]: 31.4 µM
- Ratio EC50 (Human alphaherpesvirus 3 [13]): 2000
- Ratio EC50 (Human alphaherpesvirus 3 [14]): 2000
- EC50 [15]: 10 nM
- Ratio CC50/IC50 [16]: >827
- CC50 at 144 h [17]: > 1000 nM
- Ratio CC50/EC50 [18]: 1017
- EC50 [19]: 4 nM
